Assay outcomes as filed in PubChem BioAssay.
Shown are actives, neighbours in structure and some others; about 2.3% of the full set was active somewhere.
OXTR ag – activates the human oxytocin receptor. P30559. CHO-OTR cells, Fluo-8 calcium fluorescence; normalized: DMSO 0%, oxytocin 100%. activation, % at 3 µM. 320,000 compounds, 0.32% hits. AID 2435;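 active means activation above the mean of all tested compounds plus 3 SD, cutoff set per screening run, cut at about 20% in these data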;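 further: peak over basal fluorescence ratio from a 100 s FLIPR kinetic read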
TAAR1 antagonist – antagonists of human TAAR1. Q96RJ0. CHO RD-HGA16 TAAR1, Fluo-8 calcium fluorescence, antagonist. inhibition, % at 3 µM. 360,000 compounds, 1.5% hits. AID 624466;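 active means inhibition above a per-plate cutoff, the mean inhibition of test compounds on that plate plus 3 SD, cut at about 49% in these data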;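 further: 0% = DMSO plus EC80 beta-PEA response and 100% = DMSO alone without agonist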
Target sequence (Q96RJ0 whole entry, looked up): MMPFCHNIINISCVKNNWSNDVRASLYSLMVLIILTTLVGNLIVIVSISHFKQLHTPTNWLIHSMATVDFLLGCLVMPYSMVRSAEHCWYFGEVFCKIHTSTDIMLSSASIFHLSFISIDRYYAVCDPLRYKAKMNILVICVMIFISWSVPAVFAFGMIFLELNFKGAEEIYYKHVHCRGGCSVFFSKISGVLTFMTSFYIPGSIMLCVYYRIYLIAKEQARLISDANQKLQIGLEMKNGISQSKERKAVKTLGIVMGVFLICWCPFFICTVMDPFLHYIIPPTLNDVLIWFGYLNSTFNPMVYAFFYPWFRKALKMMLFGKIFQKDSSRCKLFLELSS
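Material: CHO RD-HGA16 cells bearing hTAAR1; compound dosing: one-point dosing, 3 µM nominal final; schedule: dye loading 75 min at 37 °C, then 30 min room temperature; measured by: calcium fluorescence with Fluo-8; control set: vehicle and agonist controls; replication: n of 1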
OXTR potentiate – potentiates the human oxytocin receptor response; P30559; CHO-OTR cells, Fluo-8 calcium fluorescence, potentiator mode; 0% = oxytocin EC15, 100% = EC100; activation, % at 3 µM; 320,000 compounds, 0.061% hits; AID 2445;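 active means activation above that plate's cutoff, the mean activation of tested compounds plus 3 SD, cut at about 6.6% in these data, passing the limit was not always enough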;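 further: 100% uses oxytocin at 75 nM as the full agonist control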
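Assay system: CHO cell line stably expressing human OTR | Also added: Oxytocin at about EC15, sub-maximal agonist stimulus | Times: Compound 6 min at room temperature before oxytocin, 100 s read | Measured by: Fluo-8 intracellular calcium fluorescence, ex 470-495, em 515-575 nm | Controls: EC15 oxytocin alone as 0%, 75 nM oxytocin as 100%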
V1aR counter – activates human V1a receptor in oxytocin agonist counter-screen; CHO-V1R cells, Fluo-8 calcium fluorescence, agonist mode; 0% DMSO, 100% 3 nM vasopressin; activation, % at 3 µM; 320,000 compounds, 0.25% hits;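 active means activation above the mean activation of all tested compounds plus 3 SD, per screening run, cut at about 20% in these data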;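 further: signal is peak over basal fluorescence ratio across a 100 second FLIPR read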
TAAR1 ag – agonists of human TAAR1. 360,000 compounds, 0.99% hits. AID 624467. CHO RD-HGA16 TAAR1, Fluo-8 calcium fluorescence; vehicle wells 0%, saturating PEA agonist 100%. activation, % at 3 µM;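 active means activation above the mean activation of all test compounds in the run plus 3 SD, cut at about 38% in these data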
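Test system: RD-HGA16 (CHO) cells co-expressing Gα16 and hTAAR1 | Doses: Single dose, 3 µM | Schedule: 17-24 h seeding, 75 min 37 °C dye, 30 min RT | Evaluation: % activation from peak over basal fluorescence ratio, DMSO-to-PEA scaled | Technique: Kinetic Fluo-8 calcium fluorescence | Benchmarks: Low control DMSO, high control PEA (EC100)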
* = called active by the depositor.

Screening CCOc1ccc(S(=O)(=O)Nc2ccc(C(=O)N3CC(C)OC(C)C3)cc2)cc1 (stereo not drawn) returned OXTR ag 34*, TAAR1 antagonist 26, OXTR potentiate -18, V1aR counter 27* and TAAR1 ag 57*.
O=C(NC(=S)NNC(=O)c1cccs1)c1ccccc1 was read as OXTR ag 1, TAAR1 antagonist 28, OXTR potentiate -8, V1aR counter 2 and TAAR1 ag 37.
O=C(Nc1cccc(Br)c1)Oc1cccc2cccnc12 was read as TAAR1 antagonist 5 and TAAR1 ag 9.
`CCOC(=O)C1(C)CCCCN1C(=O)c1ccoc1` (stereo not drawn) gave TAAR1 antagonist -18 and TAAR1 ag 1.
For O=C(CN1CCN(Cc2ccc3c(c2)OCO3)CC1)Nc1ccc(F)cc1 the results were OXTR ag 1, TAAR1 antagonist -22, OXTR potentiate -7, V1aR counter 1 and TAAR1 ag 41*.
Screening Cc1ccc(NC(=O)c2ccc(OC(=O)c3ccco3)cc2)cc1 returned OXTR ag 0, TAAR1 antagonist -3, OXTR potentiate -7, V1aR counter 1 and TAAR1 ag 4.
`Clc1ccccc1-c1nc2nc3ccccc3nc2n1-c1ccc2c(c1)OCO2` gave OXTR ag -1, TAAR1 antagonist 49*, OXTR potentiate -11, V1aR counter -1 and TAAR1 ag 10.
For c1ccc2c(c1)OCC(c1csc3ncnc(N4CCCC4)c13)O2 (stereo not drawn) the results were OXTR ag -2, TAAR1 antagonist 44, OXTR potentiate -11, V1aR counter 0 and TAAR1 ag 17.
N/C(=N\OC(=O)COc1ccc2ccccc2c1)c1ccccn1 was read as OXTR ag 10, TAAR1 antagonist 23, OXTR potentiate -13, V1aR counter 13 and TAAR1 ag 48*.
For COc1ccccc1N1CCN(c2ccc3c(c2)S(=O)(=O)c2cccc(C(=O)NCc4cccc(F)c4)c2C3=O)CC1 the results were TAAR1 antagonist 53* and TAAR1 ag 11.
Screening Cc1ccc(C(=O)OCc2cc3ccccc3[nH]c2=O)cc1 returned OXTR ag 0, TAAR1 antagonist 33, OXTR potentiate -14, V1aR counter 2 and TAAR1 ag 42*.
For CCN1CCC(O)(/C=C/c2ccc(C(C)C)cc2)C(C(=O)/C=C/c2ccc(C(C)C)cc2)C1 (stereo not drawn) the results were TAAR1 antagonist 24 and TAAR1 ag 40*.
For O=C(CN(Cc1ccccc1Cl)S(=O)(=O)c1ccc(Cl)cc1)N/N=C/c1ccc(C(=O)O)cc1 the results were TAAR1 antagonist 1 and TAAR1 ag 1.
CN(C)S(=O)(=O)c1cccc(NC(=O)COC(=O)[C@H](Cc2ccccc2)NC(=O)c2ccco2)c1 was read as OXTR ag 4, TAAR1 antagonist 55*, OXTR potentiate -10, V1aR counter 4 and TAAR1 ag 14.
For CSC1=NSC2=NC(=O)/C(=C/c3coc4ccc(O)cc4c3=O)C(=N)N12 the results were OXTR ag 104*, TAAR1 antagonist 109*, OXTR potentiate -19, V1aR counter 77* and TAAR1 ag 412*.
Cc1cccc(OCC(=O)Nc2ccc(N3CCN(C(=O)c4ccco4)CC3)cc2)c1 was read as OXTR ag 18, TAAR1 antagonist 56*, OXTR potentiate -10, V1aR counter 11 and TAAR1 ag 16.
For COC(=O)[C@H](C)[C@@H]1C[C@@]1(C)[C@@H](NC(=O)OCc1ccccc1)c1ccccc1 the results were OXTR ag -1, TAAR1 antagonist 29, OXTR potentiate -4, V1aR counter -2 and TAAR1 ag 14.
COc1ccc(-c2cc(C3CCN(Cc4cccc(C(F)(F)F)c4)CC3)[nH]n2)cc1 was read as OXTR ag 4, TAAR1 antagonist -26, OXTR potentiate -14, V1aR counter 4 and TAAR1 ag 11.
`Cc1nc2ccccn2c1-c1csc(Nc2cccc(O)c2)n1` gave TAAR1 antagonist 55* and TAAR1 ag 2.
